The results in this text go back to ChEMBL document CHEMBL1126283, “Thromboxane receptor antagonism combined with thromboxane synthase inhibition. 4. 8-[[(4-Chlorophenyl)sulfonyl]amino]-4-(3-(3-pyridinyl) propyl)octanoic acid and analogs” (J Med Chem, 1992).

The species entered for one experiment is Canis familiaris. Nature of the experiment: Evaluated for contraction of dog saphenous vein. The experiment is classed as functional, organism-based. The note with it: Canis lupus familiaris, read-out: pA2 (converted). In outline: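 Dog saphenous vein rings contracted with U 46619; antagonism expressed as pA2. Number of determinations = 1, with more than 12 rings per determination and a single drug concentration applied to each ring.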

Experiment [1] has as its system Cavia porcellus. Nature of the experiment: Ex vivo inhibition of U-46,619-induced aggregation of guinea pig platelets after peroral administration of 10 mg/kg dose at 1 hr time. The experiment is classed as functional. To be noted: route oral. The procedure, abridged: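 Fasted (12-16 h) male Hartley guinea pigs (350-400 g), 3-6 per group, dosed orally in a 3% fortified cornstarch suspension vehicle. At 1 h (or 6 h), animals under methoxyflurane anaesthesia were bled by cardiac puncture into citrate (0.0129 M final). PRP (500g, 7 min) was stirred 1 min at 37 °C, then U 46619 added. Result reported as EC50 drug-treated / EC50 vehicle.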

The species named for experiment [2] is Homo sapiens. Nature of the experiment: Evaluated in vitro for the inhibition of U 46619 induced aggregation of platelet-rich plasma. The procedure, abridged:
(§1)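 Antagonism of aggregation induced by the PGH2/TxA2 mimetic U 46619, run in human washed platelets (WP) and in platelet-rich plasma (PRP); IC50 reported. Values come from one or two determinations.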

Experiment [3] is filed under the species Homo sapiens. Nature of the experiment: In vitro inhibition of U 46619 induced aggregation of washed platelets. The procedure, abridged:
as §1

In the next experiment the target is T1, Thromboxane-A synthase (Homo sapiens, UniProt P24557).
T1 sequence (P24557 whole entry): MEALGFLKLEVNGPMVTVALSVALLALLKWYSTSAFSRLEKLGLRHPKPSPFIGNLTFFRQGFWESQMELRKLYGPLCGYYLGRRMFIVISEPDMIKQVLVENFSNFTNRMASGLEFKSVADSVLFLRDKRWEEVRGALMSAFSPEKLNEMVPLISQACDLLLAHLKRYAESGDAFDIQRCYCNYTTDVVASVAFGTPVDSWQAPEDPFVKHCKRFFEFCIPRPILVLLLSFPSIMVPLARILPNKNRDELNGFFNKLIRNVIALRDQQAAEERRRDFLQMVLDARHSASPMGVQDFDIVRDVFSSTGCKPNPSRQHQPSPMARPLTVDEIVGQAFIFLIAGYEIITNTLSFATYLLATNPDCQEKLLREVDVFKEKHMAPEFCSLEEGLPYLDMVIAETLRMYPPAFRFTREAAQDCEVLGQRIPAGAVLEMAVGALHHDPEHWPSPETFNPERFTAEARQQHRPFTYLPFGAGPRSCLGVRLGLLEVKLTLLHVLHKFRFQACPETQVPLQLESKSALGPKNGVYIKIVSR
Put plainly: In vitro inhibition of Thromboxane A2 synthase.

For experiment [4], the species on record is Homo sapiens. Nature of the experiment: In vitro inhibition of U 46619 induced aggregation of washed platelets(WP). In outline:
as §1

The species entered for experiment [5] is Cavia porcellus. Nature of the experiment: Inhibition of bronchoconstriction in guinea pigs. The experiment is classed as functional. To be noted: Lung. The procedure, abridged:
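Guinea pigs with cannulated trachea, ventilated at 40 strokes/min, given succinylcholine (1.0 mg/kg). Arachidonic acid priming dose 0.25 mg/kg iv, then 0.5 mg/kg iv. Test compound was then given as an iv bolus, with a 0.5 mg/kg AA challenge 5 min later. Peak insufflation pressure expressed as % of control. Five doses (0.1-1000 µg/kg), 6-8 animals per dose, ED50 derived.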

For experiment [6], the system named is Cavia porcellus. Nature of the experiment: Ex vivo inhibition of U-46,619-induced aggregation of guinea pig platelets after peroral administration of 10 mg/kg dose at 6 hr time. The experiment is classed as functional. To be noted: route oral. The procedure, abridged:
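Male Hartley guinea pigs (350-400 g), fasted 12-16 h, dosed orally in 3% fortified cornstarch suspension vehicle; groups of three to six. At 6 h, cardiac-puncture blood drawn under methoxyflurane into citrate (0.0129 M final). PRP obtained at 500g, 7 min. PRP preincubated 1 min at 37 °C with stirring, then U 46619 added. Aggregation ratio = EC50 drug-treated/EC50 vehicle-treated.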

pIC50: −log10 of the molar value. Some results are limits rather than exact numbers.

By pIC50 is commonly meant the negative decadic logarithm of the IC50, by convention in mol/L. A low value points to a large IC50. Consider `CC(C)(CC(CCCCNS(=O)(=O)c1ccc(Cl)cc1)CCCc1cccnc1)C(=O)O` (centres undefined), for which the Kb in the experiment filed under Canis familiaris is 1 nM. Further, in the experiment on Cavia porcellus [1], the Concentration ratio is recorded as 8.7. Also, the pIC50 is 5.43 in the experiment filed under Homo sapiens [2], 7.74 in the experiment filed under Homo sapiens [3] and 7.70 on Thromboxane-A synthase.

For the compound `O=C(O)CCC(CCCCNS(=O)(=O)c1ccc(Cl)cc1)CCCn1ccnc1` (centres undefined), the Kb in the experiment filed under Canis familiaris is 5.5 nM. Also, the pIC50 in the experiment listed under Homo sapiens [2] is 5.43; in the experiment filed under Homo sapiens [3] it was 6.01; against Thromboxane-A synthase, 8.52.

Turning to `O=C(O)/C=C/C(CCCCNS(=O)(=O)c1ccc(Cl)cc1)CCCc1cccnc1` (centres undefined), the pIC50 in the experiment listed under Homo sapiens [2] is 6.11; in the experiment listed under Homo sapiens [3] it was 7.15; against Thromboxane-A synthase, 8.00.

With `O=S(=O)(NCCCCC(CCCO)CCCc1cccnc1)c1ccc(Cl)cc1` (centres undefined), the pIC50 in the experiment listed under Homo sapiens [3] was 5.63; at Thromboxane-A synthase, 7.15.

`NC(=O)CCC(CCCCNS(=O)(=O)c1ccc(Cl)cc1)CCCc1cccnc1` (centres undefined): the results for the pIC50 in the experiment listed under Homo sapiens [3] and at Thromboxane-A synthase were below 5.00 and 7.22, respectively.

`O=C(O)CCC(CCCCNS(=O)(=O)c1ccc(Cl)cc1)CCCc1ccc[n+]([O-])c1` (centres undefined): the Kb in the experiment filed under Canis familiaris was 7.41 nM. Also, the figures for the pIC50 in the experiment listed under Homo sapiens [2], in the experiment filed under Homo sapiens [3] and against Thromboxane-A synthase were 5.06, 6.30 and 8.52, respectively.

As for `O=C(O)CCC(CCCCNS(=O)(=O)c1ccc2ccccc2c1)CCCc1cccnc1` (centres undefined), the results for the pIC50 in the experiment listed under Homo sapiens [2], in the experiment filed under Homo sapiens [3] and on Thromboxane-A synthase were 5.55, 6.62 and 8.82, respectively.

For the compound `O=C(O)CCC(CCCCNS(=O)(=O)c1ccc(F)cc1)CCCc1cccnc1` (centres undefined), the pIC50 in the experiment filed under Homo sapiens [2] was below 4.52; in the experiment listed under Homo sapiens [3], 6.97; against Thromboxane-A synthase, 9.00.

In the case of `O=C(O)CCC(C/C=C/c1cccnc1)CCCCNS(=O)(=O)c1ccc(Cl)cc1` (centres undefined), the Kb in the experiment filed under Canis familiaris is 0.603 nM. Further, the values for the pIC50 in the experiment listed under Homo sapiens [2], in the experiment listed under Homo sapiens [3] and at Thromboxane-A synthase were 5.92, 7.57 and 8.15, respectively.

Regarding `O=C(O)CCC(CCCCNS(=O)(=O)c1ccc(Cl)cc1)CCn1ccnc1` (centres undefined), the Kb in the experiment filed under Canis familiaris was 34.7 nM. For the same compound, the pIC50 is 5.82 in the experiment filed under Homo sapiens [3] and 7.40 at Thromboxane-A synthase.

Consider `CC(CC(CCCCNS(=O)(=O)c1ccc(Cl)cc1)CCCc1cccnc1)C(=O)O` (centres undefined), for which the Kb in the experiment filed under Canis familiaris is 1.48 nM. In addition, the Concentration ratio in the experiment with Cavia porcellus [1] came out at 9. Also, the pIC50 is 5.54 in the experiment listed under Homo sapiens [2], 7.28 in the experiment listed under Homo sapiens [3] and 8.52 at Thromboxane-A synthase.

As to `O=C(O)C(CCCCNS(=O)(=O)c1ccc(Cl)cc1)CCCc1cccnc1` (centres undefined), the pIC50 is 5.03 in the experiment filed under Homo sapiens [4] and 7.05 against Thromboxane-A synthase.

As to `O=C(O)C(=O)NC(CCCCNS(=O)(=O)c1ccc(Cl)cc1)CCCc1cccnc1` (centres undefined), the Kb in the experiment filed under Canis familiaris is 1.86 nM. The pIC50 is 4.95 in the experiment filed under Homo sapiens [2], 6.23 in the experiment filed under Homo sapiens [3] and 6.82 on Thromboxane-A synthase.

`Cc1ccncc1CCCC(CCCCNS(=O)(=O)c1ccc(Cl)cc1)CCC(=O)O` (centres undefined): the pIC50 is 5.31 in the experiment listed under Homo sapiens [2], 8.22 in the experiment listed under Homo sapiens [3] and 9.00 against Thromboxane-A synthase.

Turning to `[N-]=[N+]=Nc1ccc(S(=O)(=O)NCCCCC(CCCc2cccnc2)CCC(=O)O)cc1` (centres undefined), the pIC50 in the experiment filed under Homo sapiens [2] is 5.70; in the experiment filed under Homo sapiens [3], 7.46; against Thromboxane-A synthase it was 8.40.

For the compound `CS(=O)(=O)c1ccc(S(=O)(=O)NCCCCC(CCCc2cccnc2)CCC(=O)O)cc1` (centres undefined), the negative-log IC50 (pIC50) was below 5.00 in the experiment filed under Homo sapiens [3] and 8.40 against Thromboxane-A synthase.

As for `O=S(=O)(NCCCCC(CCCc1cccnc1)CCC1N=NN=N1)c1ccc(Cl)cc1` (centres undefined), the Kb in the experiment filed under Canis familiaris is 0.468 nM. In the experiment on Cavia porcellus [1], the Concentration ratio is reported as 10. Besides, the results for the pIC50 in the experiment filed under Homo sapiens [2], in the experiment filed under Homo sapiens [3] and on Thromboxane-A synthase were 6.04, 7.66 and 8.30, respectively.

Turning to `O=C(O)CCC(CCCCNS(=O)(=O)c1ccc(C(F)(F)F)cc1)CCCc1cccnc1` (centres undefined), the negative-log IC50 (pIC50) in the experiment filed under Homo sapiens [2] was 6.21; in the experiment filed under Homo sapiens [3] it was 6.64; on Thromboxane-A synthase, 8.70.

What is called ED50 is the dose at which the effect has come halfway, by size or by number of responders. Read a high ED50 as weaker potency. For `O=C(O)CSC(CCCCNS(=O)(=O)c1ccc(Cl)cc1)CCCc1cccnc1` (centres undefined), in the experiment filed under Canis familiaris, the Kb is 0.269 nM. Also, the ED50 in the experiment filed under Cavia porcellus [5] stood at 7.42 µg/kg. Besides, in the experiment on Cavia porcellus [1], the Concentration ratio is given as 33. The results for the negative-log IC50 (pIC50) in the experiment filed under Homo sapiens [2], in the experiment listed under Homo sapiens [3] and on Thromboxane-A synthase were 6.40, 8.22 and 8.70, respectively.

As to `CCOC(=O)CCC(CCCCNS(=O)(=O)c1ccc(Cl)cc1)CCCc1cccnc1` (centres undefined), the Concentration ratio in the experiment with Cavia porcellus [1] is given as 3.

For `O=C(O)COC(CCCCNS(=O)(=O)c1ccc(Cl)cc1)CCCc1cccnc1` (centres undefined), in the experiment with Cavia porcellus [1], the Concentration ratio is listed as 2.6. Also, the pIC50 was 5.80 in the experiment listed under Homo sapiens [2], 7.82 in the experiment filed under Homo sapiens [3] and 7.74 on Thromboxane-A synthase.

For the compound `COc1ccc(S(=O)(=O)NCCCCC(CCCc2cccnc2)CCC(=O)O)cc1` (centres undefined), the pIC50 in the experiment filed under Homo sapiens [2] is 5.87; in the experiment listed under Homo sapiens [3] it was 6.66; at Thromboxane-A synthase, 8.52.

As to `O=C(O)CC(CCCCNS(=O)(=O)c1ccc(Cl)cc1)CCCc1cccnc1` (centres undefined), the Kb in the experiment filed under Canis familiaris is 3.72 nM. The pIC50 in the experiment filed under Homo sapiens [3] is 6.70; on Thromboxane-A synthase, 8.15.

With `Cc1ccc(S(=O)(=O)NCCCCC(CCCc2cccnc2)CCC(=O)O)cc1` (centres undefined), the Kb in the experiment filed under Canis familiaris is 1.55 nM. Further, the pIC50 in the experiment listed under Homo sapiens [2] is 4.82; in the experiment listed under Homo sapiens [3], 7.24; against Thromboxane-A synthase it was 9.00.

With `O=C(O)CCC(CCCCNS(=O)(=O)c1ccc(Cl)cc1)CCOc1cccnc1` (centres undefined), the Kb in the experiment filed under Canis familiaris is 0.398 nM. In the experiment listed under Cavia porcellus [5], this compound had an ED50 of 5.2 µg/kg. Further, the Concentration ratio in the experiment on Cavia porcellus [6] and with Cavia porcellus [1] was above 100 throughout. Moreover, the pIC50 in the experiment listed under Homo sapiens [2] was 6.55; in the experiment listed under Homo sapiens [3], 7.89; at Thromboxane-A synthase it was 8.52.

In the experiment filed under Cavia porcellus [5], `O=C(O)CCC(CCCCNS(=O)(=O)c1ccc(Cl)cc1)CCCc1cccnc1` (centres undefined) displayed an ED50 of 5.75 µg/kg. The Concentration ratio was 11.8 in the experiment on Cavia porcellus [6] and 27.3 in the experiment on Cavia porcellus [1]. On Thromboxane-A synthase, this compound had a pIC50 of 7.70.

`O=C(O)CCCCO/N=C(/c1cccnc1)c1cccc(C(F)(F)F)c1` [RIDOGREL] returned an ED50 in the experiment listed under Cavia porcellus [5] of 48.3 µg/kg. Besides, in the experiment on Cavia porcellus [1], the Concentration ratio came to 5.6.
